Results gathered from unrelated publications.
Matrix: plasma

CC(=O)O[C@H]1C(=O)[C@@]2(C)[C@H]([C@H](OC(=O)c3ccccc3)[C@]3(O)C[C@H](OC(=O)[C@H](O)[C@@H](NC(=O)c4ccccc4)c4ccccc4)C(C)=C1C3(C)C)[C@]1(OC(C)=O)CO[C@@H]1C[C@@H]2O
AUC(0-t) (human; intravenous; 60 mg/m²): 2.1 µM·h

OC[C@H]1O[C@@H](c2cc(Cc3ccc(C4CC4)cc3)c(Cl)c3c2CCO3)[C@H](O)[C@@H](O)[C@@H]1O
AUC(0-t) (human; oral; 0.3 mg; single dose, fasted): 26.5 ng·h/mL

Cc1cc(-c2nccc3c2ccn3CC(=O)Nc2ccc(-c3cnccn3)cn2)ccn1
AUC(0-t) (human; oral; 7 mg; single dose): 0.498 µM·h

COc1ccc(-c2c(Nc3ccccn3)[nH]c3c(C4=CCCCC4)c(-c4ccccc4)nn3c2=O)cc1
AUC(0-t) (human; oral; 100 mg once daily; multiple doses, steady state, patients): 66300 ng·h/mL

C[C@@H](Oc1ccc(S(C)(=O)=O)cc1C(=O)N1C[C@@H]2C[C@]2(c2cc(C(F)(F)F)on2)C1)C(F)(F)F
AUC(0-t) (human; oral; 10 mg; single dose, fed): 1.81 µM·h

COc1ccc2c(c1)CN(C(=O)CCN1CCC(Cc3ccccc3)CC1)CC[S@@+]2[O-]
AUC(0-t) (male human; intravenous; 0.05 mg/kg; healthy volunteers): 241 ng·h/mL

CC(C)n1c(C2CCNCC2)nc2c([N+](=O)[O-])c(Br)c(Br)cc21
AUC(0-t) (human; oral; 25 mg; patients): 152 ng·h/mL

CC(=O)N(C)[C@H]1CCN(C(=O)c2cnc3c(c2)C[C@](C)(c2ccc(F)cc2)N3)C1
AUC(0-t) (male human; oral; 15 mg; multiple doses, once daily): 1.88 µM·h
